Data from ChEMBL document CHEMBL1833804, “Discovery of N-(3-(1-methyl-1,2,3,6-tetrahydropyridin-4-yl)-1H-indol-6-yl) thiophene-2-carboximidamide as a selective inhibitor of human neuronal nitric oxide synthase (nNOS) for the treatment of pain” (J Med Chem, 2011).
Active and inactive are the calls of the source. The calls are words filed in the database; no cut-off is given here.

Tests used:
[1] = target: Nitric oxide sythases; iNOS & nNOS (Homo sapiens) (UniProt P29475+P35228); assay: Selectivity ratio of IC50 for human recombinant iNOS to IC50 for human recombinant nNOS
In short: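 Recombinant human nNOS and iNOS were expressed in baculovirus-infected Sf9 cells, and the assay measured [³H]-L-arginine to [³H]-L-citrulline conversion. nNOS buffer: 40 mM HEPES pH 7.4 with CaCl₂, MgCl₂, BSA, 1 mM NADPH and 1.2 μM CaM. iNOS buffer: 100 mM HEPES pH 7.4 with 120 μM NADPH and 100 nM CaM. Compound was preincubated 15 min at RT, then reacted 45 min at 37 °C. Citrulline was separated on DOWEX and counted by scintillation, in duplicate. The ratio is IC50 iNOS/IC50 nNOS.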

Homo sapiens = species on record: Homo sapiens; assay: Antimigraine activity in migraine patients relative to placebo treated control; assay type: functional
Gerbillinae = assay: Neuroprotective activity in gerbil cerebral ischemia model; assay type: functional
Nitric oxide synthase 3 = target: T1, Nitric oxide synthase 3 (Homo sapiens, UniProt P29474); assay: Inhibition of human recombinant eNOS expressed in Sf9 cells assessed as inhibition of conversion of [3H]-L-arginine to [3H]-L-citrulline after 45 mins by liquid scintillation counting
T1 sequence (P29474 whole entry): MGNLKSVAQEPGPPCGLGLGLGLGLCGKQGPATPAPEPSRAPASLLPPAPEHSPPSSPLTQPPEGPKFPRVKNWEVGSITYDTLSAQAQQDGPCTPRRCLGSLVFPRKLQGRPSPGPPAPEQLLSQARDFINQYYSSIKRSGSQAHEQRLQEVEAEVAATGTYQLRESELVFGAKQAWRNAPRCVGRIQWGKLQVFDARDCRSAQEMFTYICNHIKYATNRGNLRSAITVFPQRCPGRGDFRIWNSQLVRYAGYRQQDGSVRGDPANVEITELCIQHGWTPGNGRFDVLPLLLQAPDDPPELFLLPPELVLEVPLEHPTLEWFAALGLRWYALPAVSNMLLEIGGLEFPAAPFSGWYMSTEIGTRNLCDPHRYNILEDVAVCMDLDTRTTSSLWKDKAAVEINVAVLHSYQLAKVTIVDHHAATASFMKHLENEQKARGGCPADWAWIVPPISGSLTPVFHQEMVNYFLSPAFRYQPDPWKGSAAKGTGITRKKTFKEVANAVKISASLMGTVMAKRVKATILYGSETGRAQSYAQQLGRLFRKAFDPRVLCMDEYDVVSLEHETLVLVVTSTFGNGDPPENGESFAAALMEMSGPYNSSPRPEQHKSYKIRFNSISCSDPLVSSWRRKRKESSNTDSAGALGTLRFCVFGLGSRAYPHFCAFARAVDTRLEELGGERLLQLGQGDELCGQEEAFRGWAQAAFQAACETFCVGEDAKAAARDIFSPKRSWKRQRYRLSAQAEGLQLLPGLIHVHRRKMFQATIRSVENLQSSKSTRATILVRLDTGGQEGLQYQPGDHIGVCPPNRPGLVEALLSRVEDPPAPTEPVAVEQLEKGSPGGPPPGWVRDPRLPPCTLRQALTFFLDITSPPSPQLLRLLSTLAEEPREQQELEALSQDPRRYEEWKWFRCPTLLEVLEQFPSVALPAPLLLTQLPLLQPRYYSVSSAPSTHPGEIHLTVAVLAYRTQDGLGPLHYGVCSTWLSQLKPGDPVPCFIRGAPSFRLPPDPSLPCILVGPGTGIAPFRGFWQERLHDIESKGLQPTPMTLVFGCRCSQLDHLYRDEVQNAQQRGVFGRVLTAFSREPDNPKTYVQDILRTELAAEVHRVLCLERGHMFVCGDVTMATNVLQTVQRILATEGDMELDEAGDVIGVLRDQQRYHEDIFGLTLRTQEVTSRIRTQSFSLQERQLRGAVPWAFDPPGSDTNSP
In short: (§1)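 Recombinant human eNOS or nNOS from baculovirus-infected Sf9 cells in 40 mM HEPES pH 7.4 with 2.4 mM CaCl2, 1 mM MgCl2, 1 mg/mL BSA, 1 mM EDTA, 1 mM DTT, 1 μM FMN, 1 μM FAD, 10 μM BH4, 1 mM NADPH and 1.2 μM CaM. Compound preincubated 15 min at RT, then [3H]-L-arginine conversion ran 45 min at 37 °C. Stopped with pH 5.5 HEPES/EGTA/EDTA buffer. [3H]-citrulline separated on Dowex and counted by scintillation. Duplicates.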

[2] = target: Nitric oxide synthase, inducible (Homo sapiens, UniProt P35228); assay: Inhibition of human recombinant iNOS expressed in Sf9 cells assessed as inhibition of conversion of [3H]-L-arginine to [3H]-L-citrulline after 45 mins by liquid scintillation counting
In short: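 Recombinant human iNOS from baculovirus-infected Sf9 cells in 100 mM HEPES pH 7.4 with 1 mM CaCl2, 1 mM EDTA, 1 mM DTT, 1 μM FMN, 1 μM FAD, 10 μM BH4, 120 μM NADPH and 100 nM CaM. Compound preincubated 15 min at RT, then 45 min at 37 °C. [3H]-citrulline from [3H]-L-arginine separated on Dowex and counted by scintillation. Duplicates.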

Nitric oxide synthase 1 = Nitric oxide synthase 1 (Homo sapiens, UniProt P29475); assay: Inhibition of human recombinant nNOS expressed in Sf9 cells assessed as inhibition of conversion of [3H]-L-arginine to [3H]-L-citrulline after 45 mins by liquid scintillation counting; in short: as §1
[3] = target: T2, Nitric oxide synthase 3 (Homo sapiens) (UniProt P29474); assay: Inhibition of eNOS in human arteries precontracted with U46619 assessed as inhibition of acteylcholine-induced vasorelaxation after 50 mins
T2 sequence (whole entry): T1 sequence (P29474 whole entry)
In short: (§2)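 Human resistance artery rings of about 2 mm from surgical explants, wire-mounted in myograph baths of Krebs-bicarbonate PSS gassed with 95% O2/5% CO2 at 37 °C. Rings equilibrated at least 30 min with washes every 15 min, then standardised. Isometric tension recorded during ACh relaxation (10^-10 to 10^-5 M).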

[4] = target: T2, Nitric oxide synthase 3 (Homo sapiens); assay: Inhibition of eNOS in human arteries precontracted with U46619 assessed as inhibition of acteylcholine-induced vasorelaxation at 100 uM after 50 mins in the presence of 1 mM L-arginine; in short: as §2
Cytochrome P450 2D6 = Cytochrome P450 2D6 (Homo sapiens, UniProt P10635); assay: Inhibition of CYP2D6 using AMMC as substrate; assay type: ADME
In short: (§3)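 Insect-cell microsomes expressing single human CYP isozymes, incubated at 37 °C with an NADPH regenerating system (NADP+, glucose-6-phosphate, G6P dehydrogenase, MgCl2) and an isozyme-specific fluorogenic substrate. Formation of the fluorescent metabolite was measured with and without test compound across 0.0457–100 μM. An enzyme-selective inhibitor served as positive control. Duplicate determinations, IC50 reported.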

[5] = target: T2, Nitric oxide synthase 3 (Homo sapiens); assay: Inhibition of eNOS in human arteries precontracted with U46619 assessed as inhibition of acteylcholine-induced vasorelaxation at 1 to 100 uM after 50 mins in the presence of 1 mM L-arginine; in short: as §2
Cytochrome P450 3A4 [6] = target: T3, Cytochrome P450 3A4 (Homo sapiens, UniProt P08684); assay: Inhibition of CYP3A4 using BQ as substrate; assay type: ADME; in short: as §3
Cytochrome P450 3A4 [7] = target: T3, Cytochrome P450 3A4; assay: Inhibition of CYP3A4 using BFC as substrate; assay type: ADME; in short: as §3
Rattus norvegicus [8] = assay: Analgesic activity in ip dosed rat spinal nerve ligation model assessed as reversal of thermal hyperalgesia measured after 60 to 120 mins; assay type: functional, organism-based
In short: (§4)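 Rat Chung model: L5 and L6 spinal nerves tightly ligated with 4-0 silk distal to the DRG under halothane anaesthesia, animals recovered in individual cages. Single intraperitoneal dose, 10 or 60 mg/kg. Read-out was paw withdrawal latency to radiant heat, expressed as percent reversal of thermal hyperalgesia over time after dosing.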

[9] = target: T2, Nitric oxide synthase 3 (Homo sapiens); assay: Inhibition of eNOS in human arteries precontracted with U46619 assessed as inhibition of acteylcholine-induced vasorelaxation at 1 to 100 uM after 50 mins; in short: as §2
Cytochrome P450 1A2 = target: T4, Cytochrome P450 1A2 (Homo sapiens, UniProt P05177); assay: Inhibition of CYP1A2 using CEC as substrate; assay type: ADME; in short: as §3
T4 sequence (P05177 whole entry): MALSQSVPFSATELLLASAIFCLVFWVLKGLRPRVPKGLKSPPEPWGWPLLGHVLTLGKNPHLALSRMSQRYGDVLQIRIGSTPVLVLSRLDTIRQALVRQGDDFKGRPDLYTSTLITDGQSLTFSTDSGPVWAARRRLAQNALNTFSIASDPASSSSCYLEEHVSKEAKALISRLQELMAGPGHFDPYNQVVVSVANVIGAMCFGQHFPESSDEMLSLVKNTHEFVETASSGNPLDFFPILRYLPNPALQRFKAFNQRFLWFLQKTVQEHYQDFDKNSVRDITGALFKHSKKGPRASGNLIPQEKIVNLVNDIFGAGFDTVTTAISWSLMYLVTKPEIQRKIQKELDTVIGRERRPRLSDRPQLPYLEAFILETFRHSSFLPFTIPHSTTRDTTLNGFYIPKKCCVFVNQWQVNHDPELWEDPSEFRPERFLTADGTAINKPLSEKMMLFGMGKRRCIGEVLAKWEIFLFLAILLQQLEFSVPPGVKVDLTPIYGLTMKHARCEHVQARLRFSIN

Cytochrome P450 2C9 = Cytochrome P450 2C9 (Homo sapiens, UniProt P11712); assay: Inhibition of CYP2C9 using MFC as substrate; assay type: ADME; in short: as §3
Rattus norvegicus [10] = assay: Analgesic activity in rat SNL model assessed as reversal of thermal hyperalgesia at 60 mg/kg, ip administered as single dose measured at 90 mins; assay type: functional; conditions: route intraperitoneal; in short: as §4
Cytochrome P450 2C19 = Cytochrome P450 2C19 (Homo sapiens, UniProt P33261); assay: Inhibition of CYP2C19 using CEC as substrate; assay type: ADME; in short: as §3
Chain of Cytochrome P450 2C19 (P33261 whole entry): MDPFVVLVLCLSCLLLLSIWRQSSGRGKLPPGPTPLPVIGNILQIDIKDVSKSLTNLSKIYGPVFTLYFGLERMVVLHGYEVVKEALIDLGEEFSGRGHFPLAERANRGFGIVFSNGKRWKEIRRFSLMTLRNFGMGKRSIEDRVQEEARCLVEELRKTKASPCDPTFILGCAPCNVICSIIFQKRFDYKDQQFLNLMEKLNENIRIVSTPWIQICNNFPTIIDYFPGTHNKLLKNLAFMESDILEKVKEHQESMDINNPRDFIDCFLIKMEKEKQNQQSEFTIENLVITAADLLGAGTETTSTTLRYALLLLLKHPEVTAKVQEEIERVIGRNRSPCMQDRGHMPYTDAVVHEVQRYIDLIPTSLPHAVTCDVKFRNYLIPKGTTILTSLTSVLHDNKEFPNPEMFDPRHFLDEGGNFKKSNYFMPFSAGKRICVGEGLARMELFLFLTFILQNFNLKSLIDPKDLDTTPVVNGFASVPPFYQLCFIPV

T3 sequence (P08684 whole entry): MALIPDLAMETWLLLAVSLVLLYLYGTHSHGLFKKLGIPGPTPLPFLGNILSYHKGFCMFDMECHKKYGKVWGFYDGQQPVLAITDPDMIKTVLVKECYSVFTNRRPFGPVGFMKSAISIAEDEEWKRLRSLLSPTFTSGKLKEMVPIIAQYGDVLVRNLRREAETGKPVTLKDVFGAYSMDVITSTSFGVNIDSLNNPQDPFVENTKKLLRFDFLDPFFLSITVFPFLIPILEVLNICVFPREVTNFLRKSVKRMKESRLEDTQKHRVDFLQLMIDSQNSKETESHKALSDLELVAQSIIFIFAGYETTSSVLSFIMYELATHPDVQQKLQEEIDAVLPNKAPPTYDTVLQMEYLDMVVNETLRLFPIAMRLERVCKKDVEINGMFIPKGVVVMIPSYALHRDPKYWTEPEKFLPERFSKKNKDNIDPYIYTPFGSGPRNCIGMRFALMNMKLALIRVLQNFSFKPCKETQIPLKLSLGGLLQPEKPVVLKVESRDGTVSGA
Chain of Nitric oxide sythases; iNOS & nNOS (Homo sapiens) (P29475 whole entry, looked up): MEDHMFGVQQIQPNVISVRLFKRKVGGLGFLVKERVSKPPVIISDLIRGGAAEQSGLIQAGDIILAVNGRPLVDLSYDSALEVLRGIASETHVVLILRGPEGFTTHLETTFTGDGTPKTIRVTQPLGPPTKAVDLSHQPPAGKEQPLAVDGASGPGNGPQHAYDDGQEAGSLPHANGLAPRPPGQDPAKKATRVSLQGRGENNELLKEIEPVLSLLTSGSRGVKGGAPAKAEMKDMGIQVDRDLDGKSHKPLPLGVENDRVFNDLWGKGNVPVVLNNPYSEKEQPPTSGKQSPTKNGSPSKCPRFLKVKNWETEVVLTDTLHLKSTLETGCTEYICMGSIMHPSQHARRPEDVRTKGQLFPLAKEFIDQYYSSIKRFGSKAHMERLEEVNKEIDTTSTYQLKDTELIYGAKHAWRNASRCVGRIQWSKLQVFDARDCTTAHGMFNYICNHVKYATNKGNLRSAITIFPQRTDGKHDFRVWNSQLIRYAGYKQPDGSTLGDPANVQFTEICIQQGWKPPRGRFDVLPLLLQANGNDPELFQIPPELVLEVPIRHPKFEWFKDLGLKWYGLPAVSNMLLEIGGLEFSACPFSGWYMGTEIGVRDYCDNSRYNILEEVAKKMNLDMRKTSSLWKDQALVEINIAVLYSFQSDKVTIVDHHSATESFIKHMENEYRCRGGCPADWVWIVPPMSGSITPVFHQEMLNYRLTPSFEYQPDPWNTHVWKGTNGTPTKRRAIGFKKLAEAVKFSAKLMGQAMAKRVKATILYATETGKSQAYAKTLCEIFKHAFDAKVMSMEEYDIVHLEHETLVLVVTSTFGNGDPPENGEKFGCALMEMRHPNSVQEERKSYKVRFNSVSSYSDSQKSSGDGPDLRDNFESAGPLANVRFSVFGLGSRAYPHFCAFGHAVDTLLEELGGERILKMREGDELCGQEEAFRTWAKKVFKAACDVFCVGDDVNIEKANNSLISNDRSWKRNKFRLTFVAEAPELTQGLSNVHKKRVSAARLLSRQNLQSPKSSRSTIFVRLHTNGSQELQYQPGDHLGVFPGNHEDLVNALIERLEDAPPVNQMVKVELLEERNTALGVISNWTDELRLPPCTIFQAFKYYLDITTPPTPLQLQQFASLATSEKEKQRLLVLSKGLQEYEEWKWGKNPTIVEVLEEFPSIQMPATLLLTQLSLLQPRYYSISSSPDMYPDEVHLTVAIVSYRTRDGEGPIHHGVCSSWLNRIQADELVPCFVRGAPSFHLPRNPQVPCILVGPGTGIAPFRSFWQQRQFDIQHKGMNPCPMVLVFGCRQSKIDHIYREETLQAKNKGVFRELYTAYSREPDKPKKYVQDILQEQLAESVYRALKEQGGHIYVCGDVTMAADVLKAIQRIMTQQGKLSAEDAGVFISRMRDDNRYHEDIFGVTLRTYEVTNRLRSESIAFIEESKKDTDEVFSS
Chain of Nitric oxide sythases; iNOS & nNOS (Homo sapiens) (P35228 whole entry, looked up): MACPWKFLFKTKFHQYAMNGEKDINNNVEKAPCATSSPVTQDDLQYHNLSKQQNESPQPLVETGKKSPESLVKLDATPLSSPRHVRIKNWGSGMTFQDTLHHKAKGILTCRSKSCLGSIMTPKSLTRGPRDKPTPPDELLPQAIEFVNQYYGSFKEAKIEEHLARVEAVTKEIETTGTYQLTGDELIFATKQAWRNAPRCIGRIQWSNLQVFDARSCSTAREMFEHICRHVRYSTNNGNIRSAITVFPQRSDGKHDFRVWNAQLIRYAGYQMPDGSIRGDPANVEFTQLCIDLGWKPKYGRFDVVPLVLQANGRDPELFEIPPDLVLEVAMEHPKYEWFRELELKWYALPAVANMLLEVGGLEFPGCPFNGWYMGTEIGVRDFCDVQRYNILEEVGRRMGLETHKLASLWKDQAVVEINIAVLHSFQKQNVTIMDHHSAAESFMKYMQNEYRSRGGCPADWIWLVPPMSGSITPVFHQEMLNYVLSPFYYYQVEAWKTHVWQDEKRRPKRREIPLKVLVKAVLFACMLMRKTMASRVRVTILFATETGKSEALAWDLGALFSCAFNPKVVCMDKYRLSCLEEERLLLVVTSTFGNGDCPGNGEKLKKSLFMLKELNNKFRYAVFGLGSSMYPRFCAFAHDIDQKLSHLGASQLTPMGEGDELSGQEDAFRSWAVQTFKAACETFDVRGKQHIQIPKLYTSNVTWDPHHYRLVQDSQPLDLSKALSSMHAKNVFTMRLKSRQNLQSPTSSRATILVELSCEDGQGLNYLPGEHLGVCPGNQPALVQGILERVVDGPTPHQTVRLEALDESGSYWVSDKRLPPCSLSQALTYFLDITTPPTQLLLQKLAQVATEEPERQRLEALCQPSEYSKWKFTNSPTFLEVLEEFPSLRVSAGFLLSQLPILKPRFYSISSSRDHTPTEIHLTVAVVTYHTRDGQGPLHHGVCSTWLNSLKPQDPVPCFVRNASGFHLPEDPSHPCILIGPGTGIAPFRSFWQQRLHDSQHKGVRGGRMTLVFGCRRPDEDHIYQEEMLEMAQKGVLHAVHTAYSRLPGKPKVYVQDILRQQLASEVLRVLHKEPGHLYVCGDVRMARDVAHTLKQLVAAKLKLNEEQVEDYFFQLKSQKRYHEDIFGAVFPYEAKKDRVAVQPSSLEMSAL
Chain of Nitric oxide synthase 1 (P29475 whole entry): as the sequence (P29475 whole entry, looked up) above
Chain of Nitric oxide synthase, inducible (P35228 whole entry): as the sequence (P35228 whole entry, looked up) above
Chain of Cytochrome P450 2C9 (P11712 whole entry): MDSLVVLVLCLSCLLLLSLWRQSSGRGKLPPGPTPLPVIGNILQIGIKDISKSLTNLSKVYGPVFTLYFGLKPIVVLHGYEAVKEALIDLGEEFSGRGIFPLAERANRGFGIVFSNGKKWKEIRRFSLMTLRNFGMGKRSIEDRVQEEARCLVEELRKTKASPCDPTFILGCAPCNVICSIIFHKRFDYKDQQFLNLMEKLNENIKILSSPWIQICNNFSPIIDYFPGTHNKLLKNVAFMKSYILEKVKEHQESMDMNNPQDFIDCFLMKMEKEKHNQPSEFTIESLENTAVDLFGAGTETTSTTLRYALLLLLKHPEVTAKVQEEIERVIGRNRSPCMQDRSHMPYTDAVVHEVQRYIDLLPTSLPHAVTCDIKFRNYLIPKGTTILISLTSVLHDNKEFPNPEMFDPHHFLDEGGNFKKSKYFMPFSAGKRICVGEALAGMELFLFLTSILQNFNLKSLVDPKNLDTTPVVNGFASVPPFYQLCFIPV
Chain of Cytochrome P450 2D6 (P10635 whole entry): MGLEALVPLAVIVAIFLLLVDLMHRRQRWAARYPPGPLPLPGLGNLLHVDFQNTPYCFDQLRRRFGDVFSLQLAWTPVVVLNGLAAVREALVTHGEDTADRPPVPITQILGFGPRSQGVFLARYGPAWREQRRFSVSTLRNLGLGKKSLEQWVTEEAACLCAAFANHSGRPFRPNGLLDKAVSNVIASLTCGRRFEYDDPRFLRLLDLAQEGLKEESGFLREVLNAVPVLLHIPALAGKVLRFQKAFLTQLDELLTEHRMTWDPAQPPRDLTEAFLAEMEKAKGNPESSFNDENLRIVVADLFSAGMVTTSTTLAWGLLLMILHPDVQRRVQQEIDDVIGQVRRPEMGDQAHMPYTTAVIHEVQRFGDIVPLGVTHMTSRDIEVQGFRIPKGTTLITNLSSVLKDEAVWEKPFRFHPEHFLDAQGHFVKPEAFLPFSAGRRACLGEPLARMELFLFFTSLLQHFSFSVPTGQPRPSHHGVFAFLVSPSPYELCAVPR

Compound	Ratio IC50 [1]	IC50 (Nitric oxide synthase 3)	IC50 [2]	IC50 (Nitric oxide synthase 1)	further results
N=C(Nc1ccc2c(C3CN4CCC3CC4)c[nH]c2c1)c1cccs1 (single isomer, unassigned; enantiomer 2)	309				
CNC(=N)NCCC[C@H](N)C(=O)O.Cl.Cl					Activity (Homo sapiens): 67%
FC(F)(F)c1ccccc1-n1ccnc1					Activity (Gerbillinae): 8%
N=C(Nc1ccc2c(C3CN4CCC3CC4)c[nH]c2c1)c1cccs1 (single isomer, unassigned; enantiomer 1) [listing 1 of 2 here]		23.3 µM	52.1 µM	0.53 µM	
CN1CCC(c2c[nH]c3cc(NC(=N)c4cccs4)ccc23)C1 (stereo unspecified)	13		2.6 µM		
N=C(Nc1ccc2c(C3CN4CCC3CC4)c[nH]c2c1)c1cccs1 (single isomer, unassigned; enantiomer 1) [listing 2 of 2 here]	98				
N=C(Nc1ccc(CCNCc2cccc(Cl)c2)cc1)c1cccs1					Activity (Gerbillinae): 44%
N=C(Nc1ccc2c(C3CN4CCC3CC4)c[nH]c2c1)c1cccs1 (racemic) [listing 1 of 2 here]	15				
COC(=O)[C@@H](N)CCCNC(=N)N[N+](=O)[O-]	1.2	0.68 µM	0.83 µM	0.69 µM	inhibition [3]: Dose-dependent effect; inhibition [4]: inactive
N=C(Nc1ccc2c(C3CN4CCC3CC4)c[nH]c2c1)c1cccs1 (racemic) [listing 2 of 2 here]		33.3 µM	18.4 µM	1.23 µM	
CN1CC=C(c2c[nH]c3cc(NC(=N)c4cccs4)ccc23)CC1.Cl.Cl	15	26.5 µM	12.3 µM	0.8 µM	IC50 (Cytochrome P450 2D6): 63.2 µM; inhibition [5]: inactive; IC50 (Cytochrome P450 3A4 [6]): > 100 µM; IC50 (Cytochrome P450 3A4 [7]): 74.8 µM; Activity (Rattus norvegicus [8]): Dose-dependent effect; inhibition [9]: inactive; IC50 (Cytochrome P450 1A2; read-out: IC50): > 100 µM; IC50 (Cytochrome P450 2C9; read-out: IC50): 72.7 µM; Activity (Rattus norvegicus [10]): 67%; IC50 (Cytochrome P450 2C19): 40.1 µM
O=[N+]([O-])c1cccc2cn[nH]c12 [7-NITROINDAZOLE]					Activity (Gerbillinae): 22%
N=C(Nc1ccc2c(C3=CN4CCC3CC4)c[nH]c2c1)c1cccs1	6		8.4 µM	1.5 µM	
Cl.Cl.N=C(Nc1ccc2c(C3CN4CCC3CC4)c[nH]c2c1)c1cccs1 (single isomer, unassigned; enantiomer 2)		40.6 µM	139 µM	0.45 µM	IC50 (Cytochrome P450 2D6): > 100 µM; IC50 (Cytochrome P450 3A4 [6]): > 100 µM; IC50 (Cytochrome P450 3A4 [7]): 100 µM; IC50 (Cytochrome P450 1A2): Not Active; IC50 (Cytochrome P450 2C9): Not Active; IC50 (Cytochrome P450 2C19): 49.6 µM
CN1CCC(c2c[nH]c3cc(NC(=N)c4cccs4)ccc23)CC1	78	10.7 µM		0.12 µM	
CN1CCC[C@@H]1CCn1ccc2ccc(/N=C(\N)c3cccs3)cc21	225				
